# In the library only some 1.2% were active in any assay of this set; here they are far more common.
# PfG6PD inh: PfG6PD enzyme inhibitors, primary screen, biochemical, fluorescence intensity, uHTS. PfGluPho enzyme, NADPH resazurin-diaphorase fluorescence. inhibition, % at 20 µM. actives 0.78% (n = 350,000);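 active = inhibition reaching at least a set limit at 20 µM in the primary screen, cut at about 59% in these data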
# Diaph act CS: compounds boosting diaphorase resazurin reduction – biochemical, uHTS, resorufin fluorescence, counter-screen for diaphorase-coupled primary assays, primary screen; Diaphorase/resazurin coupled assay, 16 min; active compounds read high; 1 = vehicle wells, 0 = NADH-free wells; activation factor at 20 µM; actives 0.005% (n = 190,000);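 active = diaphorase activity raised at least twofold by the compound at 20 µM; inactive = activation factor below 2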
#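 Material: purified diaphorase enzyme from Clostridium kluyveri / Medium: HEPES pH 7.4 buffer with MgCl2 and Tween 20 / Schedule: enzyme reaction of 16 min at room temperature / Measured by: resorufin fluorescence, excitation 544 nm, emission 590 nm / Evaluation: rise in resorufin formation, marking diaphorase activation or chemical reduction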
# HKDC1 inh: HKDC1 hexokinase inhibitors, primary screen, biochemical, fluorescence, uHTS; Q2TB90; recombinant HKDC1, G6PDH/diaphorase resazurin coupled fluorescence; inhibition, % at 20 µM; actives 0.16% (n = 340,000); AID 493160, 2011;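 active = inhibition above about 35% when tested at 20 µM, limit read from the data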
#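 System: Recombinant HKDC1 hexokinase | Amount: HKDC1 at 5 µg/mL | Reagent: Glucose with 1 mM ATP | Doses: Single 20 µM dose | Incubation: Reaction time 90 min, room temperature, protected from light | Signal: Coupled resazurin fluorescence, excitation 525 nm, emission 613 nm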
# G6PDH counter: L. mesenteroides G6PDH inhibitors, counter-screen for G6PDH-coupled screening assays, biochemical, Leuconostoc mesenteroides enzyme; Purified L. mesenteroides G6PDH, diaphorase/resazurin coupled fluorescence, 45 min; AID 1020, 2008; inhibition, % at 5 µM; actives 0.12% (n = 200,000); glucose-6-phosphate dehydrogenase [Leuconostoc mesenteroides]; in the data active = inhibition above about 50%
# Diaph inh CS: diaphorase inhibitors and chemical oxidizers, primary screen, counter-screen for diaphorase-coupled primary assays, biochemical, uHTS, resorufin fluorescence; actives 0.69% (n = 190,000); diaphorase resazurin-to-resorufin fluorescence, NADH, 16 min; bacterial (C. kluyveri) enzyme, not human; inhibition, % at 20 µM;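 active = primary screen inhibition at 20 µM above a set limit, cut at about 50% in these data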
#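 Benchmarks: positive control wells lacking NADH, neutral wells with DMSO only. System: bacterial diaphorase enzyme (C. kluyveri). Input: 0.14 U/mL diaphorase, enzyme working solution. Detection: resorufin fluorescence, excitation 544 nm, emission 590 nm. Times: 16-min room-temperature incubation before reading.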
# PfG6PD confirm: PfG6PD inhibitors, hit retest, confirmation, biochemical, fluorescence intensity, single concentration. shares compounds with PfG6PD inh. actives 34% (n = 2,400). recombinant PfGluPho, NADPH-diaphorase-resazurin fluorescence. inhibition, % at 20 µM;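 active = inhibition of at least 50% at 20 µM in any single replicate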
# Diaph ctr 10uM: diaphorase inhibitors and chemical oxidizers, confirmation, counter-screen for P. falciparum G6PD inhibitor project, biochemical, fluorescence intensity, 10 µM NADPH; shares compounds with PfG6PD inh; AID 504862, 2011; diaphorase-coupled resazurin reduction, NADPH 10 uM; inhibition, % at 20 µM; actives 39% (n = 820);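 active = average inhibition reaching 50% or more with the compound at 20 µM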;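 note: resorufin red fluorescence formed as diaphorase reduces resazurin using NADPH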
# Diaph ctr 30uM: diaphorase inhibitors and chemical oxidizers, confirmation, counter-screen for P. falciparum G6PD inhibitor project, biochemical, fluorescence intensity, 30 µM NADPH | shares compounds with PfG6PD inh | AID 504863, 2011 | inhibition, % at 20 µM | actives 29% (n = 820) | Diaphorase/resazurin coupled assay, resorufin fluorescence;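 active = inhibition averaging 50% or more, tested at 20 µM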
# Numbers stand for hits; – = inactive; · = not tested or not shown.
SMILES,PfG6PD inh,Diaph act CS,HKDC1 inh,G6PDH counter,Diaph inh CS,PfG6PD confirm,others
O=C1C=CC(=O)N1c1ccc2c(c1)C(NC(=O)C(F)(F)F)c1ccccc1-2 (configuration not stated),97.7,·,–,·,·,51.1,Diaph ctr 10uM=–;Diaph ctr 30uM=–
CC(=O)N1CCSc2ccc(S(=O)(=O)Nc3ccc(C)cc3)cc21,–,·,–,·,·,·,
Cc1onc(-c2ccccc2)c1C(=O)N(Cc1ccco1)Cc1cccs1,83.4,–,–,–,–,–,
COc1ccccc1/C=N/NC(=O)c1nnn(-c2nonc2N)c1-c1ccccc1,–,·,–,·,·,·,
COc1ccc(C2CC(=O)N3CN(c4ccc(C)c(Cl)c4)CSC3=C2C#N)cc1OC (configuration not stated),59,–,–,–,60,–,
Cn1c2ccccc2c(=O)c2ccc(C#Cc3ccc(N)cc3)cc21,–,·,–,·,·,·,
CCOC(=O)c1sc(=S)n(C)c1NC(=O)c1ccc(F)cc1,72.0,–,–,–,–,–,
CN(C)S(=O)(=O)c1cccc(NC(=S)N/N=C/c2ccc(O)c(O)c2O)c1,79.7,·,–,·,·,64.2,Diaph ctr 10uM=58.8;Diaph ctr 30uM=61.3
COC(=O)c1cc2n(n1)CCN(Cc1ccc(C)cc1)C2=O,–,–,–,–,–,·,
Clc1ccc(C2=Nn3c(nnc3-c3cc(-c4ccccc4)n[nH]3)SC2)cc1,–,–,–,–,–,·,
CCOC(=O)c1sc2nc(-c3ccco3)c3c(c2c1N)CC(C)(C)OC3,64.5,–,–,–,–,–,
O=C1OCC/C1=C\NCCCCCCCCN/C=C1\CCOC1=O,–,·,·,·,·,·,
O=C(NCCCN1CCCC(O)C1)c1cc(COc2ccc(F)cc2F)on1 (configuration not stated),–,·,–,·,·,·,
COc1ccc(C(=O)C(=NN)c2ccccc2)cc1,–,·,·,·,·,·,
Cc1cc2cc(CN(Cc3ccc4c(c3)OCO4)C(=O)c3ccco3)c(=O)[nH]c2cc1C,81.6,–,–,–,–,–,
CN(CCCn1ccc(NC(=O)OCc2ccccc2)nc1=O)CCc1ccccn1,–,·,·,·,·,·,
COCCn1c2nc(=O)n(-c3ccccc3)c(=O)c-2nc2ccccc21,59,·,·,·,·,–,
O=C(O)c1cc2nc(-c3ccccc3)cc(C(F)(F)F)n2n1,–,–,–,–,–,·,
COC(=O)CCC(=O)OC1(C)C(=O)C2=CN(C3CC3)C(c3ccc(OC)cc3)=CC2=C(Br)C1=O (configuration not stated),71.7,·,–,·,·,52.4,Diaph ctr 10uM=–;Diaph ctr 30uM=–
C=CCn1c2ccccc2c(=O)c2cc(C#CC3(O)CCCCC3)ccc21,104.1,·,–,·,·,55.3,Diaph ctr 10uM=69.9;Diaph ctr 30uM=53.5
CSc1ncnc2c1ncn2CCCN1CCN(Cc2c(C)cc(C)cc2C)CC1,–,·,·,·,·,·,
Cc1ccc(-c2cc(-c3ccc(F)cc3)c(C#N)c(N)n2)o1,–,–,–,–,–,·,
Cc1cc(C)n2[nH]c(=O)cc2n1,–,·,·,·,·,·,
O=S(=O)(c1cccs1)N1CN(Cc2ccc(Cl)cc2)c2nc3ccccc3nc21,–,–,–,–,–,·,
COc1ccc(C[C@@H]2OC3(C=CC(=O)C=C3)O[C@H]2Cc2ccc(OC)cc2)cc1,62.2,·,–,·,·,–,
SMILES,PfG6PD inh,Diaph act CS,HKDC1 inh,G6PDH counter,Diaph inh CS,PfG6PD confirm,others
O=C(/C=C/c1ccccc1)Nc1cccc(S(=O)(=O)Nc2ccccc2F)c1,71,–,–,–,–,–,
CC(C)CN1C(=O)C(=O)N(CC(=O)NCCCc2ccccc2)C1=O,–,·,·,·,·,·,
CCOC(=O)c1c(NC(=O)c2ccccc2Br)sc2c1CCc1ccccc1-2,64,–,–,–,–,–,
C[C@H](CO)N1C[C@H](C)[C@H](CN(C)C(=O)Nc2ccc(C(F)(F)F)cc2)OCc2cnnn2CCCC1=O,–,·,·,·,·,·,
COc1ccc(NC(=O)Nc2nnc(-c3ccncc3)s2)cc1,–,–,–,–,–,·,
O=S(=O)(c1cccs1)N1CN(Cc2ccco2)c2nc3ccccc3nc21,92.7,·,–,·,·,–,
CCN(CC)c1ccc(NC(=O)c2ccccc2F)cc1S(=O)(=O)Nc1ccccc1OC,–,–,–,–,–,·,
COc1ccc2oc(C)c(C(=O)c3ccc([N+](=O)[O-])cc3)c2c1,67,–,–,–,–,–,
Cc1ccc(-c2cc(-c3ccc(C)o3)nc(N)c2C#N)cc1,60.3,–,–,–,–,–,
Nc1nonc1-n1nnc(C(=O)N/N=C/c2cccc(Cl)c2)c1-c1ccc2c(c1)OCO2,119,·,–,·,·,99,Diaph ctr 10uM=87;Diaph ctr 30uM=66
N#Cc1c(NC(=O)c2ccccc2)sc2c1CCCCC2,–,–,–,–,–,·,
Cc1cccc(-c2nc3ccccc3c(=O)n2NC(=S)N(C)C)c1,62,–,–,–,–,–,
O=C(O)COn1c(-c2ccc(Cl)cc2)nc2ccc(Cl)cc21,60.3,–,–,–,–,–,
CCS(=O)(=O)c1cc([N+](=O)[O-])c(Sc2ccccc2NC(C)=O)s1,62,·,–,·,·,–,
CCc1nnc(N/N=C/c2ccc(-c3ccc([N+](=O)[O-])cc3)o2)n1N,68.6,–,–,–,–,–,
CN(C1=NS(=O)(=O)N=C(N(C)c2ccccc2)O1)c1ccccc1,–,·,·,·,·,·,
CC(C)(C)c1ccc(OCCn2nc(C(=O)O)c3ccccc3c2=O)cc1,62.4,·,–,·,·,–,
COc1cc(NCCCn2cnc(C(=O)Nc3ccc(C)c(C)c3)n2)cc(OC)c1OC,73,·,–,·,·,61,Diaph ctr 10uM=–;Diaph ctr 30uM=–
Oc1c(CN2CCOCC2)cc(CN2CCOCC2)c(O)c1O,82,·,–,·,·,64,Diaph ctr 10uM=52;Diaph ctr 30uM=55

# Screening data: PubChem, Sanford-Burnham Center for Chemical Genomics
